TRPC6 inh – mouse TRPC6 channel inhibitors, primary screen, cell-based, HEK293, membrane potential dye; Short transient receptor potential channel 6 (Mus musculus), Q61143; ACh-evoked depolarization; hits give low values; B-score at 10 µM; actives 1.1% (n = 310,000);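 active = B-score under library mean minus 3 SD, initial fluorescence not abnormally high, positive integrated signal ratio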;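 also: B-score derived from integrated fluorescence ratio over the kinetic read; more negative B-score means stronger inhibition of depolarization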
Kir21 inh – inhibitors of mouse Kir2.1 inward-rectifier potassium channel; HEK293-Kir2.1, FluxOR thallium flux fluorescence; hits give low values; AID 1672, 2009; actives 0.85% (n = 310,000); B-score at 10 µM;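 active = fluorescence ratio B-score at or below minus 3 SD of library scores, with starting-brightness B-score within 2 SD, cut at about -4.2 in these data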;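 also: channel flux triggered by added potassium and thallium sulfate stimulus; B-score of peak minus minimum fluorescence over baseline after thallium stimulus; more negative B-score means stronger Kir2.1 block with less thallium influx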
Target sequence (P35561 whole entry, looked up): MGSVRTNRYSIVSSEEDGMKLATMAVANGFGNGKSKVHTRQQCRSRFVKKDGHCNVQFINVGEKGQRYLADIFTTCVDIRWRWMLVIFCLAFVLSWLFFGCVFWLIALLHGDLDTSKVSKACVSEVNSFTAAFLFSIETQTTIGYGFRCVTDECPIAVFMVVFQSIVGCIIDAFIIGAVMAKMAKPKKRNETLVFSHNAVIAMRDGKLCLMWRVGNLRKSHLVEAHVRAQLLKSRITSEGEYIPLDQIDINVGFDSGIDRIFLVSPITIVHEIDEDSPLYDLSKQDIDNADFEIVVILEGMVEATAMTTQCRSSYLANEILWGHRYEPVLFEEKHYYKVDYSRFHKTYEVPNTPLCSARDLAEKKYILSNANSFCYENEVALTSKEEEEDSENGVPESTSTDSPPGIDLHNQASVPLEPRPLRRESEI
TRPC4 potent – positive allosteric modulators of TRPC4, primary screen, cell-based, mouse TRPC4beta, HEK293 mu-opioid, Fluo-4 calcium; DAMGO EC20, Fluo-4 Ca2+ flux; hits give high values; B-score at 10 µM; AID 2227, 2009; actives 0.42% (n = 310,000); Short transient receptor potential channel 4 (Mus musculus), Q9QUQ5;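 active = B-score of calcium response area above 5 SD of library B-scores, with initial fluorescence ratio within 5 SD of library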;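 also: B-score of integrated fluorescence ratio over time as area under calcium response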
TRPC4 act – activators of mouse TRPC4 channel, primary screen, Fluo4 calcium, HEK293 TRPC4beta/mu-opioid cells | actives 0.49% (n = 310,000) | B-score at 10 µM | AID 2237, 2010 | Fluo4 calcium fluorescence; hits give high values | Short transient receptor potential channel 4 (Mus musculus), Q9QUQ5;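 active = B-score above 5 SD of library B-scores, and initial fluorescence ratio not above library mean plus 5 SD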;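 also: positive B-score marks a calcium rise read as TRPC4 activation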
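system = HEK293 cells stably co-expressing mouse TRPC4beta and mu-opioid receptor | schedule = Fluo4 dye loading 45 min at room temperature, 110 s recording | measure = B-scored integrated calcium fluorescence ratio | signal = Fluo4 calcium-sensitive dye fluorescence, kinetic, 1 Hz baseline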
TRPC6 activator – mouse TRPC6 channel activators, primary screen, cell-based, HEK293, membrane potential dye. Short transient receptor potential channel 6 (Mus musculus), Q61143. HEK293-TRPC6 membrane potential dye fluorescence; hits give high values. B-score at 10 µM. actives 0.13% (n = 310,000). AID 2550, 2010;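 active = B-score of the integrated fluorescence ratio above library mean plus 3 SD, and starting fluorescence ratio within library mean plus 5 SD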;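 also: higher score means more depolarization so channel activation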
TRPC4 block – inhibitors of mouse TRPC4 channel, primary screen, Fluo4 calcium, HEK293 TRPC4beta/mu-opioid cells. Short transient receptor potential channel 4 (Mus musculus), Q9QUQ5. DAMGO-evoked Fluo4 calcium flux; hits give low values. B-score at 10 µM. actives 0.39% (n = 300,000);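 active = B-score over 3 SD under the library average, no early fluorescence shift, positive overall ratio signal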
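Assay system: Stable TRPC4beta/mu-opioid receptor HEK293 cells | Reagent: DAMGO in two steps, submaximal then maximal | Compound dosing: Single concentration per test compound | Signal: Fluo4 Ca2+ flux fluorescence | Evaluation: Per-well B score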
TRPC4 spec 2 – second selectivity test of TRPC6 inhibitors: effect on mouse TRPC4; actives 42% (n = 920); inhibition, % at 10 µM; HEK293 TRPC4/MOR, membrane potential dye fluorescence; channel activated by saturating DAMGO dose; AID 2776; shares compounds with TRPC6 inh;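 active = compounds whose fluorescence signal differed from control wells by over 3 SD, either direction, in both duplicate plates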
TRPC4 spec – mouse TRPC4 modulation by TRPC6 hits, confirmation, selectivity assay for TRPC6 inhibitor project, cell-based, HEK293 TRPC4/mu-opioid, membrane potential dye; membrane potential fluorescence; actives 61% (n = 920); shares compounds with TRPC6 inh; activity change, negative = inhibition, % at 10 µM;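 active = rise or fall in signal beyond 3 SD of buffer-only wells in both replicate plates, either sign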;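 also: integrated kinetic ratio of fluorescence range over baseline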
HEK293 MPD ctr 2-1 – nonspecific membrane potential effects, parental HEK293, confirmation, counter-screen for TRPC6 inhibitor project, cell-based, second counter screen; shares compounds with TRPC6 inh; parental HEK293 membrane potential dye fluorescence; maximal acetylcholine challenge after compound addition; signal change vs control, % at 10 µM; actives 31% (n = 920); AID 2779, 2010;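 active = membrane potential signal moving either way by over 3 SD of the maximum-effect control, in both duplicate plates, meaning non-specific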
HEK293 MPD ctr-1 – membrane potential modulation in parental HEK293, confirmation, counter-screen for TRPC6 inhibitor project, cell-based; shares compounds with TRPC6 inh; parental HEK293 membrane potential dye fluorescence; membrane potential signal change, % at 10 µM; actives 60% (n = 920);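 active = membrane potential signal shifting up or down by more than 3 SD of buffer-only wells, on both duplicate plates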
HEK293 MPD ctr-2 – parental HEK293 membrane potential modulation, confirmation, counter-screen for TRPC6 modulator project, cell-based | shares compounds with TRPC6 inh | membrane potential dye fluorescence | membrane potential signal change, % at 10 µM | actives 51% (n = 2,400);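 active = membrane potential signal moves up or down beyond 5 SD from buffer-only wells, on both duplicate plates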
HEK293 MPD ctr 2-2 – parental HEK293 nonspecific activity of TRPC6 modulators, second screen; shares compounds with TRPC6 inh; membrane potential dye fluorescence; after compound, maximal acetylcholine stimulation; inhibition, % at 10 µM; actives 14% (n = 2,400);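 active = membrane potential signal drops by more than 5 SD from the mean control signal, in both duplicate plates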;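 also: plate controls were acetylcholine ECmax control wells for no effect and buffer only wells for full effect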
TRPC4 ctr mod – TRPC4 modulation by TRPC6 hit compounds, confirmation, selectivity assay for TRPC6 modulator project, cell-based, HEK293 TRPC4/mu-opioid, membrane potential dye, mouse | AID 488927, 2010 | actives 69% (n = 2,400) | shares compounds with TRPC6 inh | membrane potential fluorescence | percent change from control (negative = decrease, positive = increase), % at 10 µM;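 active = membrane potential signal moved up or down beyond 5 SD of buffer control wells, in both duplicate plates, actives on both sides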;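 also: plate controls were assay buffer wells for no effect and DAMGO maximal-effect wells for full effect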
TRPC4/MOR inh 2 – second check of whether TRPC6 modulators also affect mouse TRPC4; actives 55% (n = 2,400); AID 488928; inhibition, % at 10 µM; HEK293 TRPC4/mu-opioid, membrane potential dye fluorescence; stimulated with maximal-effect DAMGO; shares compounds with TRPC6 inh;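 active = drop in membrane potential signal beyond 5 SD of the control wells in both duplicate plates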;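 also: TRPC4 counter screen for TRPC6 hits run under conditions tuned for TRPC6 not TRPC4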
TRPC6 block conf – mouse TRPC6 channel inhibitors, confirmation, HEK293 cells, membrane potential dye, duplicate; shares compounds with TRPC6 inh; ACh-evoked depolarization; inhibition, % at 10 µM; actives 43% (n = 3,300); AID 488960, 2010;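 active = fluorescence ratio falls more than 5 SD below the full-stimulation control mean, in both duplicate runs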;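 also: integrated fluorescence ratio of peak minus minimum over baseline after agonist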
Active calls of the source: *. Only some compounds are listed: those with a hit (about 2.9% of all), similar ones and a draw of the others.

`CCCOc1ccc(C(=O)NNC(=S)NC(C)=O)cc1` gave TRPC6 inh inactive, Kir21 inh -0.13, TRPC4 potent inactive, TRPC4 act inactive, TRPC6 activator inactive and TRPC4 block inactive.
For CCOC(=O)c1ccc(NC(=O)CCc2ccc(CC)o2)cc1 the results were TRPC6 inh -12*, Kir21 inh 2.7, TRPC4 potent inactive, TRPC4 act inactive, TRPC6 activator inactive, TRPC4 block inactive, TRPC4 spec 2 inactive, TRPC4 spec inactive, HEK293 MPD ctr 2-1 inactive, HEK293 MPD ctr-1 inactive and TRPC6 block conf inactive.
For Cn1nc(C(C)(C)C)cc1C(=O)Nc1nc2c(s1)C(=O)CC(C)(C)C2 the results were TRPC6 inh -5*, Kir21 inh -0.45, TRPC4 potent inactive, TRPC4 act inactive, TRPC6 activator inactive, TRPC4 block inactive, HEK293 MPD ctr-2 inactive, HEK293 MPD ctr 2-2 inactive, TRPC4 ctr mod inactive, TRPC4/MOR inh 2 inactive and TRPC6 block conf inactive.
`CC(C)NCC(O)COc1cccc2ccccc12` (configuration not stated) gave TRPC6 inh inactive, Kir21 inh -0.47, TRPC4 potent inactive, TRPC4 act inactive, TRPC6 activator inactive and TRPC4 block inactive.
COCC(C)NC(C(=O)Nc1cccc(C(C)=O)c1)c1ccccc1 (configuration not stated) was read as TRPC6 inh inactive, Kir21 inh -1.9, TRPC4 potent inactive, TRPC4 act inactive, TRPC6 activator inactive and TRPC4 block inactive.
